Compound activity from PubChem.
CHRM4 PAM = positive allosteric modulators of human muscarinic M4 receptor; AID 624126; P08173; CHO-K1 hM4/Gqi5, Fluo-8 calcium fluorescence, ACh EC20; 0% = ACh EC20, 100% = maximal ACh; activation, % at 3 µM; 0.4% of 360,000 active;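 active = activation above its plate's cutoff, the mean activation of sample wells plus 3 SD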
M5 ag = CHRM5 agonism in calcium assay; P08912; CHO-K1 hM5 cells, Fluo-8 calcium fluorescence; 0% DMSO wells, 100% maximal acetylcholine response; activation, % at 3 µM; 0.19% of 360,000 active; AID 624037;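 active = activation above the run's mean over test compounds plus 3 SD, cut at about 23% in these data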;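 also: signal is peak over basal fluorescence ratio across the kinetic read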
Target sequence (P08912 whole entry, looked up): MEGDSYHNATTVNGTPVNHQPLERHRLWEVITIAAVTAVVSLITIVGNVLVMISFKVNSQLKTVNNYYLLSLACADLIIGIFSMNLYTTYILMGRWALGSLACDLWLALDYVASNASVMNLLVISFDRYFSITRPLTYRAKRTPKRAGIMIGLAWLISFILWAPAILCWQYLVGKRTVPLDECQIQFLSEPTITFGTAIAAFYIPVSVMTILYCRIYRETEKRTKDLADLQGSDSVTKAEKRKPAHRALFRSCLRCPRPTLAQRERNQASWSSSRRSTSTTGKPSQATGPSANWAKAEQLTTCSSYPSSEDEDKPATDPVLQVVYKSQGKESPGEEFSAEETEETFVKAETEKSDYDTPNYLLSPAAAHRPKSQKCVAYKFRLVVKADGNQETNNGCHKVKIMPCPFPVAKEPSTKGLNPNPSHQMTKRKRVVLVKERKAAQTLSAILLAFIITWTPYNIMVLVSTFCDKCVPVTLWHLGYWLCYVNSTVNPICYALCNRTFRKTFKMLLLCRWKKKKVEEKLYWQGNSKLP
M5 antag = antagonists of human muscarinic M5 receptor (CHRM5). 0.59% of 360,000 active. P08912. inhibition, % at 3 µM. CHO-hM5 cells, Fluo-8 calcium fluorescence, ACh EC80. AID 624040;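 active = inhibition above a per-plate cutoff, the mean of that plate's test compounds plus 3 SD, cut at about 27% in these data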;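 also: 0% = acetylcholine EC80 with DMSO and 100% = DMSO without agonist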
M4 ag = CHRM4 agonism in calcium assay; P08173; CHO-K1 hM4/Gqi5, Fluo-8 calcium fluorescence; vehicle 0%, full acetylcholine response 100%; activation, % at 3 µM; 0.14% of 360,000 active; AID 624127;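 active = activation above the run mean over all test wells plus 3 SD, cut at about 32% in these data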;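 also: peak over basal fluorescence ratio per well then scaled between controls; 0% = DMSO wells and 100% = acetylcholine at EC100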
CHRM4 antagonist = CHRM4 antagonism in calcium assay; P08173; CHO-hM4 cells, ACh EC80, Fluo-8 calcium fluorescence; inhibition, % at 3 µM; 0.73% of 360,000 active; AID 624125;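 active = inhibition above its plate's cutoff, the mean inhibition of sample wells plus 3 SD, cut at about 27% in these data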;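 also: 0% = acetylcholine EC80 with DMSO and 100% = DMSO without agonist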
M5 PAM = potentiates acetylcholine response at human M5 receptor; 0.3% of 360,000 active; CHO-K1 hM5, Fluo-8 calcium, ACh EC20 PAM; 0% = ACh EC20, 100% = ACh EC100; P08912; activation, % at 3 µM; AID 624038;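 active = activation above the run cutoff, the mean activation of all test compounds plus 3 SD, cut at about 18% in these data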
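Test system: CHO-K1 hM5 cells / Doses: single-point, 3 µM nominal / Times: Post-acetylcholine fluorescence recording 140 s / Technique: Fluo-8 calcium fluorescence / Measure: Max/basal fluorescence ratio as % of EC20–EC100 ACh window / Benchmarks: low control EC20 acetylcholine (0%), high control EC100 acetylcholine (100%) / Replicates: one well per compound, no replicates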
Starred values were filed as active, the others as inactive; . = not tested or not shown; ! = a repeat was not active. In the library only some 1.9% were active in any assay of this set; here they are far more common.

SMILES	CHRM4 PAM	M5 ag	M5 antag	M4 ag	CHRM4 antagonist	M5 PAM
O=C(O)C1CC2(Cl)C(Cl)=C(Cl)C1(Cl)C2(Cl)Cl (centres undefined)	5	0	10	1	-10	-3
O=C1NCN(c2ccccc2)C12CCN(C(c1ccccc1OC(F)(F)F)c1nnnn1C1CCCC1)CC2 (centres undefined)	6	-1	-1	1	-13	0
COc1cccc(C(c2nnnn2Cc2ccccc2)N2CCC3(CC2)C(=O)NCN3c2ccccc2)c1OC (centres undefined)	-9	5	19	20	16	-15
CCOC(=O)[C@]12Cc3cc(C)ccc3[C@H]1N(C(C)C)C(=O)c1ccccc12	20	-3	-12	-2	-8	22*
Cc1nc2ccccc2c(=O)n1-c1cccc(O)c1	17*	-5	0	1	-8	9
O=C(Nc1ccc(Cl)cc1)O/N=C(\c1ccccc1)c1ccccn1	-20	4	33*	8	13	-12
COc1ccc(-n2nnnc2C(CCc2ccccc2)N2CCC(n3c(=O)[nH]c4ccccc43)CC2)cc1 (centres undefined)	-7	2	5	17	10	-20
Cc1ccc(OC(=O)N(C)C[C@H]2OCc3cnnn3CCCC(=O)N([C@@H](C)CO)C[C@H]2C)cc1	5	1	-1	1	-8	2
CCOC(=O)[C@]1(C#N)[C@@H]2C=CC(C(N)=O)=CN2[C@@H](C(N)=O)[C@@H]1c1ccc(F)cc1	24	-5	6	1	-5	0
CCN1/C(=C\C=C\C2=[N+](CC)c3ccccc3C2(C)C)C(C)(C)c2ccccc21	-20	302*	94*	252*	92*	-52
COC(=O)C1=C(c2ccc(OCc3ccccc3)c(F)c2)C[C@@H]2CC[C@H]1N2C	-10	-2	19	7	-10	-13
CC[n+]1c(/C=C/C=C/c2ccc(N(C)C)cc2)sc2ccccc21	-14	-2	51*	23	55*	-30
NC(Cc1ccc(F)cc1)c1csc(Nc2ccccn2)n1 (centres undefined)	-6	4	2	9	-8	-2
C[N+](C)(C)CC#CCOC(=O)Nc1cccc(Cl)c1	-20	89*	78*	44*	6	-20
O=C(c1ccco1)N1Cc2ccccc2-n2nncc2C1	6	1	1	1	-9	0
COc1ccc(C(=O)OCC2CN2c2cccc([N+](=O)[O-])c2)cc1 (centres undefined)	-6	-1	9	17	-10	-11
O=C(NC1CN2CCC1CC2)c1cccc(Cl)c1 (centres undefined)	-3	-9	3	0	0	2
O=C(CCCN1CCC2(CC1)C(=O)NCN2c1ccccc1)c1ccc(F)cc1	-20	81*	96*	135*	99*	-21
C[n+]1ccc(-c2cc[n+](C)cc2)cc1	2	61*!	-3	0	0	-1
OC(Cn1c2ccccc2c2ccccc21)C[n+]1cccc2ccccc21 (centres undefined)	-27	-13	58*	0	40*	-22
Clc1cccc(N2Cc3ccccc3-n3nncc3C2)c1	1	-3	5	2	-11	-7
CN1CCN(Cc2ccccc2Sc2ccccc2)CC1	-38	-5	99*	7	95*	-20
CCOC(=O)[C@]12Cc3cc(C)ccc3[C@H]1N(Cc1ccccc1)C(=O)c1cc(F)c(F)cc12	-13	-5	-10	-1	5	-6
CN1C(=O)C(=Cc2ccc(OCC(=O)Nc3ccccc3)cc2)C(=O)N(C)C1=O	-1	0	-13	2	1	7
O=C1NCN(c2ccccc2)C12CCN(C(CCc1ccccc1)c1nnnn1C1CCCCC1)CC2 (centres undefined)	-9	5	9	4	12	2
SMILES	CHRM4 PAM	M5 ag	M5 antag	M4 ag	CHRM4 antagonist	M5 PAM
Nc1ccnn1C1CCNCC1	-1	-3	27*	0	-5	-5
CCN1CCN(Cc2cc(Br)cc(OC)c2O)CC1	-26	-13	2	2	39*	-19
COc1ccc(-n2nnnc2C(c2ccccc2OC(F)(F)F)N2CCC3(CC2)C(=O)NCN3c2ccccc2)cc1 (centres undefined)	0	5	-11	1	-15	1
C[N+]1(C)[C@@H]2CC(OC(=O)[C@H](CO)c3ccccc3)C[C@H]1[C@@H]1O[C@@H]12 (some centres undefined)	.	-1	98*	.	.	-18
CCOC(=O)[C@]12Cc3cc(C)ccc3[C@H]1N(C1CCCCC1)C(=O)c1cc(OC)ccc12	-2	50*	18	1	65*	8
CCN(CC)c1ccc(/C=C2\C(=O)NC(=S)N(c3ccc(OC)cc3OC)C2=O)o1	-5	34*	3	17	10	-11
C[CH2][Hg][S]c1ccccc1C(=O)O	33*	17	5	9	36*	17
CN1CCC(n2nccc2N)CC1	-1	-1	4	0	1	2
CC(C)COC(=O)c1ccccc1C(=O)OCC(C)C	3	-1	8	1	-5	2
C[C@]12CCC(=O)C=C1CCC1C2CC[C@@]2(C)C1CC[C@]2(C)O (some centres undefined)	-6	0	18	6	1	-11
O=c1[nH]c(=O)n(-c2ccccc2)c(O)c1/C=C/C=Nc1ccccc1	2	4	2	6	-4	-5
COc1ccc(NC(=S)N2Cc3ccccc3-n3nncc3C2)c(OC)c1	-3	3	1	6	-5	1
COc1ccc(C(=O)C2CCCN(Cc3cnc(C)s3)C2)cc1OC (centres undefined)	-11	-10	-3	1	5	-3
Cc1ccc(S(=O)(=O)NCCC(=O)Nc2ccc(Cl)cc2C(=O)c2ccccc2)cc1	-9	-2	-6	-3	-4	-6
COc1ccc(CCNC(=O)c2c(N)n(CCN3CCOCC3)c3nc4ccccc4nc23)cc1OC	-21	0	34*	17	18	-15
